# Experimental data from ChEMBL document CHEMBL1240445, “Synthesis, antioxidant and DNA cleavage activities of novel indole derivatives” (Eur J Med Chem, 2010).
# Activity calls are given as the source filed them. The rule behind the calls is not given here.
# Test system: not listed separately
# Experiment: Antioxidant activity assessed as equivalence of ascorbic acid
# Assay type: functional
# Method in brief: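 Phosphomolybdenum total antioxidant capacity: 10, 50 and 500 µg sample mixed with 1.9 mL reagent (0.6 M sulfuric acid, 28 mM sodium phosphate, 4 mM ammonium molybdate), heated 95 °C for 90 min, cooled; absorbance at 695 nm against blank. Expressed as ascorbic acid equivalents from an ascorbic acid standard graph.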
row,Compound,Activity
1,O=C1NC(=O)C(=C(/C=C/c2c[nH]c3ccccc23)c2ccccc2)C(=O)N1,Active
2,Cc1ccc(C(/C=C/c2c[nH]c3ccccc23)=C2C(=O)NC(=O)NC2=O)cc1,Active
3,O=C1NC(=O)C(=C(/C=C/c2c[nH]c3ccccc23)c2ccc(Cl)cc2)C(=O)N1,Active

# Test system: Radical scavenging activity
# Experiment: Antioxidant activity assessed as DPPH radical scavenging activity
# Assay type: functional
# Method in brief: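 DPPH method: 10, 50 and 100 µg sample or BHA brought to 100 µl with MeOH, plus 5 mL 0.1 mM methanolic DPPH, shaken, left 20 min at 27 °C; absorbance at 517 nm versus control lacking sample. % scavenging = [(control OD − sample OD)/control OD] × 100.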
row,Compound,Activity
1,Cc1ccc(C(/C=C/c2c(-c3ccccc3)[nH]c3ccc(Cl)cc23)=C2C(=O)NC(=O)NC2=O)cc1,Active
2,O=C1NC(=O)C(=C(/C=C/c2c(-c3ccccc3)[nH]c3ccc(Cl)cc23)c2ccc(Cl)cc2)C(=O)N1,Active
3,O=C1NC(=O)C(=C(/C=C/c2c(-c3ccccc3)[nH]c3ccc(Cl)cc23)c2ccccc2)C(=O)N1,Active

# Test system: Nucleic Acid
# Experiment: cleavage of Escherichia coli DNA by agarose gel electrophoresis
# Assay type: nucleic-acid assay
# Method in brief: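 Genomic DNA from E. coli grown 24 h at 37 °C in nutrient broth, isolated by SDS lysis, phenol and chloroform:isoamyl alcohol extraction, ethanol precipitation. Samples (1 mg/ml stock in DMF) added to DNA, incubated 2 h at 37 °C, mixed 1:1 with bromophenol blue, run on agarose gel in TAE beside DNA marker, 50 V for 30 min.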
row,Activity,Compound
1,Active,Cc1ccc(C(/C=C/c2c(-c3ccccc3)[nH]c3ccc(C)cc23)=C2C(=O)NC(=O)NC2=O)cc1
2,Active,O=C1NC(=O)C(=C(/C=C/c2c[nH]c3ccccc23)c2ccccc2)C(=O)N1
3,Active,Cc1ccc(C(/C=C/c2c(-c3ccccc3)[nH]c3ccc(Cl)cc23)=C2C(=O)NC(=O)NC2=O)cc1
4,Active,O=C1NC(=O)C(=C(/C=C/c2c(-c3ccccc3)[nH]c3ccc(Cl)cc23)c2ccc(Cl)cc2)C(=O)N1
5,Active,Cc1ccc(C(/C=C/c2c[nH]c3ccccc23)=C2C(=O)NC(=O)NC2=O)cc1
6,Active,O=C1NC(=O)C(=C(/C=C/c2c(-c3ccccc3)[nH]c3ccc(Cl)cc23)c2ccccc2)C(=O)N1
7,Active,O=C1NC(=O)C(=C(/C=C/c2c[nH]c3ccccc23)c2ccc(Cl)cc2)C(=O)N1
8,Active,Cc1ccc2[nH]c(-c3ccccc3)c(/C=C/C(=C3C(=O)NC(=O)NC3=O)c3ccc(Cl)cc3)c2c1
9,Active,Cc1ccc2[nH]c(-c3ccccc3)c(/C=C/C(=C3C(=O)NC(=O)NC3=O)c3ccccc3)c2c1

# Test system: not listed separately
# Experiment: Antioxidant activity assessed as ferric reduction
# Assay type: functional
# Method in brief: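 Reducing power: sample with 200 mmol/L sodium phosphate buffer (pH 6.6) and 2.5 mL 1% potassium ferricyanide, held 50 °C for 20 min, then 2.5 mL 10% (w/v) trichloroacetic acid added.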
row,Compound,Activity
1,O=C1NC(=O)C(=C(/C=C/c2c[nH]c3ccccc23)c2ccccc2)C(=O)N1,Active
2,Cc1ccc(C(/C=C/c2c[nH]c3ccccc23)=C2C(=O)NC(=O)NC2=O)cc1,Active
3,O=C1NC(=O)C(=C(/C=C/c2c[nH]c3ccccc23)c2ccc(Cl)cc2)C(=O)N1,Active
